RBBP9 inh: blocks human serine hydrolase RBBP9; recombinant RBBP9, FP-Rh probe fluorescence polarization; inhibition, % at 7.94 µM; O75884; AID 1515; 220,000 tested, 0.2% active;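 active = inhibition above the campaign mean of all tested compounds plus 3 SD, cut at about 14% in these data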
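Controls: DMSO-treated enzyme wells and wells lacking RBBP9 | Material: RBBP9 protein | Technique: Fluorescence polarization | Replication: Single well per compound, no replicates | Buffer or medium: Tris-NaCl-Pluronic buffer, pH 8.0 | Timing: 30 min compound preincubation, 45 min probe labeling, 25 °C | Read-out basis: Percent inhibition from mP, scaled between DMSO and no-protein wells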
Calpain2 inh: calpain II (pig) inhibition; purified calpain II, fluorogenic peptide substrate, 30 min; inhibition, % at 16 µM; 220,000 tested, 0.37% active; AID 1236;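 active = inhibition above about 50%, limit read from the data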
TNF necrop inh: blocks TNF-alpha induced death of Jurkat FADD-/- cells; AID 463075; Jurkat FADD-/- TNF necroptosis rescue, ATP luminescence, 24 h; 0 = TNF only, 100 = no-TNF cells; activation (protection from cell death), % at 10 µM; 220,000 tested, 0.068% active;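 active = activation, meaning protection from cell death, of at least 50% relative to plate controls; inactive = activation below 50%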;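 note: necroptosis triggered by 40 ng/mL TNF-alpha added together with compound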
Pf gamet viab: inhibitors of late stage P. falciparum gametocyte viability; P. falciparum stage V gametocytes, ATP luminescence, 24 h; inhibition, % at 10.9 µM; 150,000 tested, 0.065% active; AID 743093;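 active = inhibition above the mean plus 3 SD of compounds within the control limits, set per campaign, cut at about 38% in these data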
zVAD death inh: blocks zVAD induced death of L929 cells; L929 zVAD necroptosis rescue, ATP luminescence, 24 h; with zVAD 60 µM; viability rescue, % at 10 µM; 220,000 tested, 0.38% active;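 active = activation, scaled between plate controls, above about 75%, limit read from the data; inactive = activation under that limit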
Wee1 degr inh: blocks degradation of human Wee1 kinase | HeLa Luc-Wee1K328M stability, luciferase luminescence; 100% = proteasome inhibitor MG132 effect | reporter increase, % at 5 µM | 220,000 tested, 1.2% active | AID 1321;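 active = activation above the mean of all tested compounds plus 3 SD, set per screening run, cut at about 8.8% in these data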;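 note: cells exposed to compound for 20 h before luminescence read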
Target sequence (P30291 whole entry K328M): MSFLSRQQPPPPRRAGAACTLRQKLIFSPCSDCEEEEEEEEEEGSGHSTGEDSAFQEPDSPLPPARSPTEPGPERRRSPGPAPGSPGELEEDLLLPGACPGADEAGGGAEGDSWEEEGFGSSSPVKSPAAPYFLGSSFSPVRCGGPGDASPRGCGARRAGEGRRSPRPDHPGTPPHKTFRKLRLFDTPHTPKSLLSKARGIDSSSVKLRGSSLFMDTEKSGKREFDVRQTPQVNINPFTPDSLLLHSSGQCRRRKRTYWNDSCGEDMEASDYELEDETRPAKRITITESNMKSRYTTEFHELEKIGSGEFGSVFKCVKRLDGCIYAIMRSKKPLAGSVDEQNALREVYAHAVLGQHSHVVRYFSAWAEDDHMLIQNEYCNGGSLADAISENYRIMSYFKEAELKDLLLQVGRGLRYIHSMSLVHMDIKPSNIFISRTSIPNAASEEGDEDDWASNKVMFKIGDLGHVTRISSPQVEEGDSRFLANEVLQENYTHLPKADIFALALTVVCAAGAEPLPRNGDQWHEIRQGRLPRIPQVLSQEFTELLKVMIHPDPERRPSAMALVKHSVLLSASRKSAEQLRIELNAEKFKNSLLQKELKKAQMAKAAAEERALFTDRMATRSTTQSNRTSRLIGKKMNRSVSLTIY
Each line names hits and unclear results; the compound was inactive in the other large screens. A selection: hits, their analogues and other compounds. The true share with any hit is near 2.1%.

S=C(c1ccc(N2CCCC2)cc1)N1CCCCC1	Calpain2 inh 64 (no result: Pf gamet viab)
O=C(Nc1cnn(Cc2ccc(F)cc2)c1)c1cc2nc(-c3ccco3)cc(C(F)(F)F)n2n1	Calpain2 inh 90.8 (no result: Pf gamet viab)
Clc1ccc(OCc2cn3ccccc3n2)c2ncccc12	Wee1 degr inh 9.9
O=C(C(=O)N1CCCC1CO)N1CCCC1CO (stereo not drawn)	none (no result: Pf gamet viab)
COc1cc2cc(CN(C(=O)NC3CCCCC3)C3CCCC3)c(=O)[nH]c2cc1OC	Wee1 degr inh 8.8 (no result: Pf gamet viab)
O=C(Nc1ccc([N+](=O)[O-])cn1)c1ccc(Br)o1	Wee1 degr inh 10.1 (no result: Pf gamet viab)
O=C(NCc1n[nH]c(=S)n1-c1cccc(Cl)c1)c1ccc(S(=O)(=O)N2CCCC2)cc1	Wee1 degr inh 11
CCCCN(CC)CCNC(=O)c1cc2c(=O)n(C)c3ccccc3c2n1C	none (no result: Pf gamet viab)
CCNC(=O)CN1C(=O)NC(CCc2ccccc2)C1=O (stereo not drawn)	none
Cn1c(SCC(=O)NNC(=O)Cc2ccccc2)nnc1-c1ccccc1	none (no result: Pf gamet viab)
COc1ccc(NC(=O)c2noc(C(C)C)c2[N+](=O)[O-])cc1	Calpain2 inh 53
Cc1cc(C)c(NC(=O)CN2C(=O)NC(CCc3ccccc3)C2=O)c(C)c1 (stereo not drawn)	Wee1 degr inh 10.5 (no result: Pf gamet viab)
O=C(CNC1CCCCCC1)Nc1ccccc1N1CCCCC1	Wee1 degr inh 8.9 (no result: Pf gamet viab)
O=C(Nc1ncc([N+](=O)[O-])s1)c1cccs1	none (no result: RBBP9 inh, Calpain2 inh, TNF necrop inh, zVAD death inh, Wee1 degr inh)
O=C1Nc2ccccc2N(O)N1c1ccc(S(=O)(=O)N2CCCCCC2)cc1	Wee1 degr inh 9.7
O=C(CCCN1C(=O)/C(=C\c2cccs2)SC1=S)NNC(=O)c1cccnc1	Wee1 degr inh 10
Cc1csc2c(=O)sc(NC(=O)c3cccs3)nc12	none
Cc1cc2c(cc1C)C(c1cccc([N+](=O)[O-])c1)CC(=O)N2 (stereo not drawn)	Pf gamet viab 50.9
Cc1ccc(CCN2CC(C(=O)NCCCN3CCCCCC3)CC2=O)cc1 (stereo not drawn)	none (no result: Pf gamet viab)
O=C(O)CCCCCCCCCCP(=O)(c1ccccc1)c1ccccc1	none
Cn1c(SCC(=O)NNC(=O)c2ccc(Cl)cc2)nnc1-c1cccnc1	none
O=C(CSc1nc2ccccc2c(=O)n1NC(=O)c1ccccc1)c1ccc(Cl)cc1	Wee1 degr inh 9.3
COC(=O)c1ccc(OC)c(CSc2nnc(COc3ccc(Cl)cc3)o2)c1	Calpain2 inh 50.6
Cc1cc(C)c(C(=O)Cn2nc(C)c([N+](=O)[O-])c2C)cc1C	Wee1 degr inh 10
CCOC(=O)[C@H]1[C@H]2COc3cc(OC)ccc3[C@@H]2N2C(=O)c3cc(C)ccc3NC(=O)[C@@]12C	none (no result: RBBP9 inh, Calpain2 inh, TNF necrop inh, zVAD death inh, Wee1 degr inh)
Cc1nnsc1C(=O)NNC(=O)c1cccc2ccccc12	none
Cc1cccc2cc3ccccc3nc12	none (no result: RBBP9 inh, Calpain2 inh, TNF necrop inh, zVAD death inh, Wee1 degr inh)
CC(C)N(C(=O)CSc1nc2ccccc2n1Cc1ccc(F)cc1)C(C)C	none (no result: Pf gamet viab)
O=C(OCC(=O)c1ccccc1Br)c1ccncc1	none
COc1ccc2c(c1)c(C(=O)N/N=C/c1ccc(OC)c(OC)c1)c(C)n2C	none (no result: Pf gamet viab)
CC(C)C(=O)NC(=S)Nc1ccccc1C(=O)NC1CCCCC1	Pf gamet viab 52.3 (no result: zVAD death inh)
COc1cc(/C=C/C(=O)O)ccc1OS(=O)(=O)c1cc(C)ccc1C	none
Cc1ccc(C)c(NC(=O)c2cc3ccccn3n2)c1	none (no result: Pf gamet viab)
Cc1ccc(NC(=O)COC(=O)Cc2csc(-c3ccc(Cl)cc3)n2)cc1C	Wee1 degr inh 15
CCCCCC(=O)Nc1c(-c2ccc(OC)cc2)c(=O)c2ccccc2n1C	Wee1 degr inh 9.9 (no result: Pf gamet viab)
COc1cc(CNc2ccc(O)cc2)cc(Br)c1OCc1ccccc1	Calpain2 inh 64
COc1ccc(OC)c(NC(=S)N2CCC(C(O)(c3ccccc3)c3ccccc3)CC2)c1	Pf gamet viab 57
Cc1ccc(C(=O)NCC(C)NC(=O)c2ccc(C)c(C)c2)cc1C (stereo not drawn)	none (no result: RBBP9 inh, Calpain2 inh, TNF necrop inh, zVAD death inh, Wee1 degr inh)
CC1CCOC2(O1)C(=O)N(CN1CCN(c3ccccc3F)CC1)c1ccccc12 (stereo not drawn)	none (no result: Pf gamet viab)
O=C(O)CCC(=O)N1CCN(c2ccc(C(=O)c3ccc(F)cc3)cc2)CC1	none
O=C(c1ccc(NC(=S)NCc2ccco2)cc1)N1CCOCC1	none
Cc1ccc2nc3ccc(N4CCN(C)CC4)nn3c(=O)c2c1	none (no result: Pf gamet viab)

Assay outcomes as filed in PubChem.
